ChEMBL document CHEMBL1144030, “Synthesis of a potent and selective (18)F-labeled delta-opioid receptor antagonist derived from the Dmt-Tic pharmacophore for positron emission tomography imaging” (J Med Chem, 2008)
Square brackets hold non-standard residues; d marks the D form. Peptide text beside a SMILES is read from it. * marks the point of attachment. Dmt = Cc1cc(O)cc(C)c1C[C@H](N)C(=O)O; Tic = O=C(O)[C@@H]1Cc2ccccc2CN1; Cbz = O=C(OCc1ccccc1)*

Legend:
Rattus norvegicus = species on record: Rattus norvegicus; assay: Ratio of Ki for mu opioid receptor to delta opioid receptor in Sprague-Dawley rat brain P2 synaptosomal membrane
Method in brief: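 Ratio of Ki values from rat brain P2 synaptosome competition binding (2.5 h, 23 °C, equilibrium; filtration on polyethylenimine-treated GFC filters). Ki by Cheng-Prusoff from duplicate assays at five to eight doses, 3–5 independent preparations.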

Mu-type opioid receptor [1] = target: Mu-type opioid receptor (Rattus norvegicus, UniProt P33535); assay: Displacement of [3H]DAMGO from mu opioid receptor in Sprague-Dawley rat brain P2 synaptosomal membrane
Mu-type opioid receptor (Rattus norvegicus, UniProt P33535), sequence (P33535 whole entry): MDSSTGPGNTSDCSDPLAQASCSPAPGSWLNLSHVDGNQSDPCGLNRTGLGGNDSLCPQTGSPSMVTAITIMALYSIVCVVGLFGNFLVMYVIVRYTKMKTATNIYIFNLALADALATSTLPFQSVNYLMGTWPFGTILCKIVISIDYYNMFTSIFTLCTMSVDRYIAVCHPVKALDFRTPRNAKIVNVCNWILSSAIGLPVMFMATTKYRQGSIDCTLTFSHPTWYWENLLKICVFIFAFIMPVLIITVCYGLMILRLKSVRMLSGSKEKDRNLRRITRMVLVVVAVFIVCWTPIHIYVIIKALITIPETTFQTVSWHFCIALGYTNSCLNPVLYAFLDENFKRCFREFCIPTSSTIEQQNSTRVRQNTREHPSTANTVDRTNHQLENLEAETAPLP
Method in brief: (§1)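 Competition binding on rat brain P2 synaptosomes, preincubated to strip endogenous opioids and stored at −80 °C in buffered 20% glycerol. Equilibrium 2.5 h at 23 °C. Separation on GFC filters presoaked in 0.1% polyethylenimine, washed three times with ice-cold buffered BSA. Duplicates, five to eight doses, 3–5 independent membrane preparations; Ki by Cheng-Prusoff, mean ± SE.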

[2] = target: T1, Delta-type opioid receptor (Mus musculus, UniProt P32300); assay: Agonist activity at delta opioid receptor in mouse vas deferens assessed as inhibition of electrically evoked-contraction; assay type: functional, tissue-based
T1 sequence (P32300 whole entry): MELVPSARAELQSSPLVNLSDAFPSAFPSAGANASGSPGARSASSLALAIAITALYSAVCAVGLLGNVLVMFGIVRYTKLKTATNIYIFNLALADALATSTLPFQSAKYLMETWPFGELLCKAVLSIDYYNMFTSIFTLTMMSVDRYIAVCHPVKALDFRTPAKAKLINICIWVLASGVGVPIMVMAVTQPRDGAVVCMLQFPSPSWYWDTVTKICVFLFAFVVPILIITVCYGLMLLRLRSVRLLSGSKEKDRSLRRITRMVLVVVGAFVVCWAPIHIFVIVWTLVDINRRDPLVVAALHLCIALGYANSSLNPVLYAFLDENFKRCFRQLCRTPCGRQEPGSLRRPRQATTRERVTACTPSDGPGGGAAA
Method in brief: (§2)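 Isolated tissue: single mouse vas deferens (delta) or myenteric plexus longitudinal muscle strips, 2–3 cm, from small intestine of male Hartley guinea pigs (mu), in organ baths with balanced salt solution, pH 7.5. Inhibition of electrically evoked contraction; IC50 (nM) from dose-response curves, mean ± SE of five or six separate assays.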

Mu-type opioid receptor [3] = target: Mu-type opioid receptor (Cavia porcellus, UniProt P97266); assay: Agonist activity at mu opioid receptor in Hartley guinea pig assessed as inhibition of electrically evoked-contraction; assay type: functional; method in brief: as §2
Mu-type opioid receptor (Cavia porcellus, UniProt P97266), sequence (P97266 whole entry): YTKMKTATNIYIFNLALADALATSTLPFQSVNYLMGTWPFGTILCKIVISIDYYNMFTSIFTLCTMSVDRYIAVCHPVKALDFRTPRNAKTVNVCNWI

[4] = target: Delta-type opioid receptor (Rattus norvegicus, UniProt P33533); assay: Displacement of [3H]deltorphin2 from delta opioid receptor in Sprague-Dawley rat brain P2 synaptosomal membrane; method in brief: as §1
Delta-type opioid receptor (Rattus norvegicus, UniProt P33533), sequence (P33533 whole entry): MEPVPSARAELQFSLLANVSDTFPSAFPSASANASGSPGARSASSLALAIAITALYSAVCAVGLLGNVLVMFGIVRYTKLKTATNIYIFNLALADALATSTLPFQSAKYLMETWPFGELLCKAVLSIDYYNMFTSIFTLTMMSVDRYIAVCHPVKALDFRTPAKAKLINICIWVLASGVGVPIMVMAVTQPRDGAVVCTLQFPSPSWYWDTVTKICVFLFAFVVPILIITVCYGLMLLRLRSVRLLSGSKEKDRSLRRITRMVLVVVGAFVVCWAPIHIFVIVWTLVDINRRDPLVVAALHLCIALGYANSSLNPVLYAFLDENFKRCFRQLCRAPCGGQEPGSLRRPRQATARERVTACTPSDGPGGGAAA

[5] = target: T1, Delta-type opioid receptor; assay: Antagonist activity at delta opioid receptor in electrically stimulated-mouse vas deferens; assay type: functional, tissue-based; conditions: read-out: pA2 (converted)
Method in brief: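 Mouse vas deferens in organ bath with physiological salt buffer, pH 7.5, electrically stimulated. Antagonism measured against the delta agonist deltorphin-II and expressed as pA2 derived by Schild plot.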

Cc1cc(O)cc(C)c1C[C@H](N)C(=O)N1Cc2ccccc2C[C@@H]1C(=O)N[C@@H](Cc1ccccc1)C(=O)N[C@@H](CCCCNC(=O)c1ccc(F)cc1)C(=O)O
Ratio Ki (Rattus norvegicus): 53

Cc1cc(O)cc(C)c1C[C@H](N)C(=O)N1Cc2ccccc2C[C@H]1C(=O)N[C@@H](Cc1ccccc1)C(=O)N[C@@H](CCCCNC(=O)c1ccc(F)cc1)C(=O)O
Ki (Mu-type opioid receptor [1]): 13.2 nM
IC50 [2]: 5180 nM
IC50 (Mu-type opioid receptor [3]): 50.6 nM
Ki [4]: 0.248 nM
Kb [5]: 0.355 nM

Cc1cc(O)cc(O)c1C[C@H](N)C(=O)N1Cc2ccccc2C[C@@H]1C(=O)N[C@@H](Cc1ccccc1)C(=O)N[C@@H](CCCCNC(=O)OCc1ccccc1)C(=O)O
Ratio Ki (Rattus norvegicus): 145

Cc1cc(O)cc(C)c1C[C@H](N)C(=O)N1Cc2ccccc2C[C@H]1C(=O)N[C@@H](Cc1ccccc1)C(=O)N[C@@H](CCCCNC(=O)OCc1ccccc1)C(=O)O (H-[Dmt][Tic]FK(Cbz)-OH)
Ki (Mu-type opioid receptor [1]): 2.75 nM
IC50 (Mu-type opioid receptor [3]): > 10000 nM
Ki [4]: 0.019 nM

Cc1cc(O)cc(C)c1C[C@H](N)C(=O)N1Cc2ccccc2C[C@@H]1C(=O)NCCCC[C@H](NC(=O)c1ccc(F)cc1)C(=O)O
Ki (Mu-type opioid receptor [1]): 41.2 nM
IC50 (Mu-type opioid receptor [3]): 1920 nM
Ki [4]: 0.172 nM
Ratio Ki (Rattus norvegicus): 240
Kb [5]: 5.62 nM
